Results published in the RNAGym collection of RNA variant scans (doi:10.1126/science.aae0568).
Variants at the floor of the assay were thinned out.

B1: tRNA (parent)
chain: GUUCCGUUGGCGUAAUGGUAACGCGUCUCCCUCCUAAGGAGAAGACUGCGGGUUCGAGUCCCGUACGGAACG

Variants of: B1
Assay: yeast fitness relative to wild type (ratio to wild type); higher = fitter; tRNA-Arg(CCU), competitive growth, 37 C, YPD
Outline: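 The tRNA-Arg(CCU) gene variants were made by chemical synthesis with a 3% per-site mutation rate at 69 sites and inserted at the native genomic locus of Saccharomyces cerevisiae. After pooling, the strains were competed in YPD at 37°C for 24 hours in six parallel replicates. Gene amplicons from the start population and each end population were read by 100-nucleotide paired-end sequencing, and Darwinian fitness relative to wild type was taken from genotype frequency changes. Genotypes needed ≥ 100 starting reads, and estimates < 0.5 were set to 0.5.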

Variant | yeast fitness
C11U G41A | 0.902
C11U G17A C29A | ≤ 0.5
C11U C22U U54C G56C G58A | ≤ 0.5
G12A U19C | 0.982
G12C C49U A70U | 0.692
G12A A20C A43U U47C C62U A70C | ≤ 0.5
G12A C24A U26A C31A G67A | ≤ 0.5
G12A C27A C29U | 0.981
C11U G17C C62U A69U | 0.567
G12C C22G G25C G48A | 0.915
C11U C30U C66A | ≤ 0.5
G12C C34G | 0.696
C11U U16C G23A A36C | ≤ 0.5
G12A C27A C29U A36G | ≤ 0.5
G12A A36U U54C | 0.54
G12A U26A C30G C33U | ≤ 0.5
C11U U35A G38A C61G | 0.565
C11U G63A | 0.903
C11U U13G U19A C22G G25A A65C | ≤ 0.5
C11U C31U G39C A40U | 0.544
G12C C66A | 0.676
G12C A40G G50U C62U | ≤ 0.5
C11U U13C A20C C22G | ≤ 0.5
G12A A43G A69U | 0.803

Variant | yeast fitness
C11U G44A G50A C66G | 0.511
C11U G52A C60A | 0.593
G12C A45C C61A | 0.686
G12A C24A A36U A65U | ≤ 0.5
G12A A36G U47G G63A A65U | ≤ 0.5
C11U C31U U64A A70G | ≤ 0.5
G12A C33U A36C C62U | 0.553
C11U U19C G23A G25A C55U | 0.537
C11U G12C | 0.75
G12C A20U A21G C22G G50A C61A | ≤ 0.5
G12A C22A A36G A37G | ≤ 0.5
G12C A21U G50C A70C | ≤ 0.5
G12A G63A | 0.897
G12A A15G A65C | ≤ 0.5
C11U C27U C31A A42G C49G G51A G68C | ≤ 0.5
G12C C24U C49U C55U G68C | ≤ 0.5
G12C A14U C29U | ≤ 0.5
G12A U35C G41A G51C | ≤ 0.5
G12C C27G G56C | ≤ 0.5
C11U C22U A65U A69U | ≤ 0.5
G12A G38C C49U C62U A69U | 0.973
G12C A43U U59A A69G | ≤ 0.5
G12A A21G C46A | 0.936
C11U G58C C61U | 0.65

Variant | yeast fitness
C11U C27G A43U G63A | ≤ 0.5
C11U G17C U32A C46A | ≤ 0.5
G12A U13A A37G A40G U59A | ≤ 0.5
C11U C46G G51A C55U G63U | ≤ 0.5
G12C A43U A70C | 0.521
C11U C24G A36C A37G A70C | ≤ 0.5
G12C A40C A42U C49G C66G | ≤ 0.5
C11U U19C C27G | 0.66
G12C A45U C62G A65G | 0.604
C11U G18C A40C G63A | ≤ 0.5
G12A U32G U35A G38C G51C C66U | ≤ 0.5
C11U G39C G68C | ≤ 0.5
G12A G25A A70C | 0.76
C11U U16C C24U | 0.591
C11U U19G G52A | 0.609
C11U G23C G41A C62A | ≤ 0.5
C11U C33U A36G G39A G44A | ≤ 0.5
G12A A14C C34G | ≤ 0.5
G12C A20U C33U C66U | ≤ 0.5
C11U C29U A36U C66U G67A | ≤ 0.5
G12A U19C A21C | 0.685
G12A U19C A21U | 0.905
C11U G58U C61A | ≤ 0.5
C11U U19G | 0.962

Variant | yeast fitness
G12A U13C C49U | 0.674
G12A A40U G52C C60G | ≤ 0.5
C11U U64C | 0.879
C11U U64A | 0.71
G12C C24U | 0.651
G12A A57G A69C | ≤ 0.5
G12A A20C C49G | 0.539
C11U C24G C33A A40C C66U | 0.743
G12A G39C U47A | ≤ 0.5
G12C C24U U64G | ≤ 0.5
G12A C49U | 0.93
G12C C55U C61G | ≤ 0.5
C11U C55A | 0.678
C11U C55U | 0.8
G12A G38C | 0.869
G12A C33U G63A | ≤ 0.5
C11U C31G C49U G67A | ≤ 0.5
C11U C31G A70U | 0.598
G12A C33G A36C G44A | ≤ 0.5
G12A A14G A21G C24G U28G | 0.674
G12A U28G C30G C49U U64C | ≤ 0.5
G12C G17A A20U C34A A42C G48A C62U | ≤ 0.5
G12A G68U | 0.863
G12A G68C | 0.667

Variant | yeast fitness
G12C C22U U54C | 0.683
G12A G25A C60A | ≤ 0.5
G12A A15G A69C | 0.707
G12A A14U C30U | ≤ 0.5
G12C A43G C61U | ≤ 0.5
C11U U26C C61G A65C | ≤ 0.5
G12C C34U G44A G52A | ≤ 0.5
G12C C55G | 0.608
G12A U13A A65C | ≤ 0.5
G12A C27U C30G G68U | ≤ 0.5
C11U U35C C55A A69U | ≤ 0.5
G12C A45U A70U | 0.564
C11U U28C C29G G67A | ≤ 0.5
G12A C49U A65C | 0.676
G12A U28G C33G | ≤ 0.5
C11U U13G U19A C22G G25A G48A A69U | ≤ 0.5
G12C C33A | 0.682
G12A C30G A65U | ≤ 0.5
C11U U16A U54C | ≤ 0.5
G12C C31A A40C C62U | ≤ 0.5
G12A A20U U32A C49G G63A A65U | 0.535
G12A A20G C24U C27A A70U | ≤ 0.5
C11U G68C A69U | 0.54
C11U U32G U54A G67C | ≤ 0.5

Variant | yeast fitness
C11U C24A G68C | ≤ 0.5
G12A C24U C27A A70U | ≤ 0.5
C11U C31G C46G G52A C66U | ≤ 0.5
G12C A20G C46G | 0.548
G12A C24G U47A C49G A69C | ≤ 0.5
C11U U13C C30U A43G | ≤ 0.5
G12C C60U A70C | ≤ 0.5
C11U U19G C66A | 0.54
C11U U13C C24A A43C G50C | ≤ 0.5
C11U U19A C33U G41C A45C | ≤ 0.5
G12A C27G C34U A43C A57U G58A C62G | ≤ 0.5
C11U G18A G48A G67C | ≤ 0.5
G12A C24G G68A | ≤ 0.5
G12A C29G U35G C61U | ≤ 0.5
C11U C31U A40C | 0.697
G12A G18A U19C C55U A57C G58C G63A | ≤ 0.5
G12A G23A U35G A36G C62U A69G | ≤ 0.5
G12A C24A A36U C61U | 0.618
C11U U13A C30U G38C C49A | ≤ 0.5
C11U U47A C60G C62A | ≤ 0.5
G12A U13G G67A | ≤ 0.5
C11U C30G A40C C61U | ≤ 0.5
G12C A42G A70U | 0.592
G12A U13C A15C C46G | ≤ 0.5

Variant | yeast fitness
C11U G18A A36U | ≤ 0.5
G12A G52A | 0.688
C11U C27G A43C A57U | 0.696
C11U C34G A69C | 0.535
G12C C30A G48A C55G | 0.607
G12A C30G | 0.689
G12A C27U A42U C62U | ≤ 0.5
G12A C62U A70U | 0.695
C11U G18C A21G | 0.571
G12A C55U | 0.908
G12A C27G A36U A65U | ≤ 0.5
G12C C31U A65C A69U | ≤ 0.5
G12A C30U A45C C60G | ≤ 0.5
C11U U19C C61G A65C | ≤ 0.5
G12C A15G A45G G50C A69C | ≤ 0.5
G12A G44C G50A | 0.608
C11U G17C A21U G56A | ≤ 0.5
G12A A15U A21C U47A | ≤ 0.5
G12A G39C | 0.896
G12A G48C U54C | 0.567
C11U U32A A70C | 0.614
G12C C27G U35A G52A A57G A69U A70U | ≤ 0.5
G12C C29U A42U U47C C62U | ≤ 0.5
